Read-outs that look alike come from different tables or passages of the source.
What was measured:
HIV-1 = details: cited from earlier work
HIV-1 CA CTD = HIV-1 CA CTD (Human immunodeficiency virus type 1 group M subtype B, UniProt P12493); test: HTRF-based CAI binding competition assay; details: for inhibition at 50 µM: read-out: inhibition of CA CTD-CAI HTRF signal
[1] = system: Gag polyprotein processing; test: Anti-p24 western blot of infected MT-4 cell lysates; type: cell-based; details: MT-4 cells, 3 days of HIV-1IIIB replication, anti-p24 immunoblotting
C8166 cells = test: MTT cytotoxicity assay; type: cell-based, Human; details: 3 days
Summary of the method: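 C8166 T cells were maintained in RPMI 1640 with 10% FBS, penicillin and streptomycin. They were seeded at 4×10^4/well with serially diluted test compound and kept at 37°C, 5% CO2. Viability was measured by MTT after 3 days, and the 50% cytotoxic concentration was calculated.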

WT CA protein = WT CA protein (Human immunodeficiency virus type 1 group M subtype B, UniProt P12493); test: In vitro CA assembly assay; type: biochemical, HIV-1; details: 50 μM CA-WT, NaCl-dependent assembly, OD 350 nm
Summary of the method: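 Full-length WT CA (E. coli, pET11a) was dialysed into 50 mM sodium phosphate, pH 8.0, and mixed with test compound in 500 μl of that buffer. Assembly was started by adding 500 μl of the same buffer containing 4 M NaCl, pH 8.0. OD350 was read every 20 s for 30 min.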

[2] = target: GST-tagged HIV-1 capsid C-terminal domain (GST-CA CTD) (HIV-1); test: AlphaScreen or HTRF
[3] = target: CAI-biotin peptide (biotinylated capsid assembly inhibitor peptide); test: BLI

In the case of `C[C@H](CCC(=O)NCC(=O)O)[C@H]1CC[C@H]2[C@@H]3CC[C@@H]4C[C@H](O)CC[C@]4(C)[C@H]3C[C@H](O)[C@]12C` [GDC, glycodeoxycholate], the EC50 (HIV-1; ref Lampel et al., 2015) is listed as 3.12 µM and the inhibition at 50 µM (HIV-1 CA CTD) is listed as < 20%.

In the case of `Cc1ccnc(SCc2nc3ccccc3s2)n1` [BMMP], the EC50 (HIV-1; ref Urano et al., 2011) is listed as 20 to 50 µM.

In the case of `O=c1c2ccccc2[se]n1-c1ccccc1` [Ebselen], the EC50 (HIV-1; ref Thenin-Houssier et al., 2016) is given as 3.37 µM and the inhibition at 50 µM (HIV-1 CA CTD) is given as < 3.2%.

In the case of `C[C@H](CCC(=O)NCCS(=O)(=O)O)[C@H]1CC[C@H]2[C@@H]3[C@H](O)C[C@@H]4C[C@H](O)CC[C@]4(C)[C@H]3C[C@H](O)[C@]12C` [TA, taurocholic acid], the inhibition at 50 µM (HIV-1 CA CTD) is reported as < 20%.

For `Cc1ccc(NC(=O)NCCSCc2ccc(CN(C)C)o2)cc1Cl` [CAP-1], the EC50 (HIV-1; ref Tang et al. 2003) is given as ~70 µM.

For `Cc1cc(C=C2C(=O)C=CC2=O)cc(C)c1O` [TX-1918], the “effect on CA p24 production / Gag Pr55 processing” value [1] was “significant reductions in proteolyzed CA p24 with increasing concentrations”, the CC50 (C8166 cells) was 20.8 µM and the “effect on in vitro CA assembly” value (WT CA protein) was “inhibited CA assembly in vitro”. The “inhibition of CA CTD-CAI HTRF signal” value (HIV-1 CA CTD; compound at 50 μM) was > 70%.

For `CO[C@H]1[C@H](OC(=O)c2ccc(C)[nH]2)[C@H](O)[C@@H](Oc2ccc3c(O)c(NC(=O)c4c[nH]c(C(=O)Nc5c(O)c6ccc(O[C@H]7OC(C)(C)[C@@H](OC)[C@H](OC(=O)c8ccc(C)[nH]8)[C@@H]7O)c(C)c6oc5=O)c4C)c(=O)oc3c2C)OC1(C)C` [Coumermycin A1], the EC50 (HIV-1; ref Chen et al., 2016, Vozzolo et al. 2010) is given as 8 µM.

“untagged CAI peptide (capsid assembly inhibitor)” showed an IC50 [2] of 6.5 µM.

For `Cc1[nH]c2ccccc2c1CC(=O)N[C@@H](Cc1ccccc1)C(=O)N(C)c1ccccc1` [PF-3450074 (PF74)], the EC50 (HIV-1; ref Blair et al., 2010, Shi et al., 2011) is listed as 0.3 to 0.6 µM.

With “GST-tagged HIV-1 capsid C-terminal domain (GST-CA CTD) (domain or fragment)” the Kd [3] was 0.007 µM and the koff [3] was 0.000152 s⁻¹.

In the case of `CC(=O)Nc1cccc(-n2c(=O)n(C3CC3)c(=O)c3c(Nc4ccc(I)cc4F)n(C)c(=O)c(C)c32)c1` [trametinib], the inhibition at 50 µM (HIV-1 CA CTD) is reported as < 3.2%.
